Beta2AR agonist: activates human beta-2 adrenergic receptor causing internalization | P07550 | 0.43% of 340,000 active | Am2.2-beta2AR cells, FAP receptor internalization, flow cytometry | AID 504454 | response, % (no concentration beside the values);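 active means response above a set limit, near 3 SD of response in nonfluorescent compounds, cut at about 42% in these data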
ATG4B inh: ATG4B (human) cysteine protease inhibition | Q9Y4P1 | inhibition, % at 8.33 µM | AID 504462 | 0.51% of 340,000 active | ATG4B cleavage of LC3-PLA2, NBD-HPC fluorescence, 1 h; in the data active means inhibition above about 40%
Dynein cargo inh: blocks dynein driven cargo transport along microtubules | 0.47% of 220,000 active | z-score, hits read low | 3617.4 mouse cells, GR-EGFP nuclear translocation imaging; test concentration mostly 20 µM; stimulated with dexamethasone, 1 µM; stronger effect = lower value;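 active means plate z-score of nuclear minus cytoplasmic receptor signal below a set negative limit, without overly bright fluorescence or cell loss, cut at about -3.5 in these data, passing the limit was not always enough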;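 further: z-score of nuclear minus cytoplasmic ring GR-EGFP intensity difference per well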
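Buffer or medium: tet-free, stripped-serum medium; Also added: dexamethasone, 1.0 µM final; Technique: high-content fluorescence imaging after fixation; Times: 48 h induction, 1 h compound, 30 min dex at 37 °C; Read-out: per-cell GR-EGFP intensity, nucleus versus surrounding cytoplasmic ring, well-averaged.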
MEKK3 PB1 HTS: raises or lowers MEK5 binding to the human MEKK3 PB1 domain; bead-based flow cytometry, Alexa488-MEK5 binding to MEKK3; actives lie on both sides; 0 = blocked by unlabeled MEK5, 100 = vehicle; Q99759; 1.4% of 290,000 active; binding response (% of control), % at 10 µM;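 active means binding response more than 3 SD above or below the average of its plate-row segment, actives on both sides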;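 further: Alexa488 bead fluorescence after subtracting the streptavidin-only scavenger bead signal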
Target sequence (Q99759 whole entry, looked up, the tested form may be a part): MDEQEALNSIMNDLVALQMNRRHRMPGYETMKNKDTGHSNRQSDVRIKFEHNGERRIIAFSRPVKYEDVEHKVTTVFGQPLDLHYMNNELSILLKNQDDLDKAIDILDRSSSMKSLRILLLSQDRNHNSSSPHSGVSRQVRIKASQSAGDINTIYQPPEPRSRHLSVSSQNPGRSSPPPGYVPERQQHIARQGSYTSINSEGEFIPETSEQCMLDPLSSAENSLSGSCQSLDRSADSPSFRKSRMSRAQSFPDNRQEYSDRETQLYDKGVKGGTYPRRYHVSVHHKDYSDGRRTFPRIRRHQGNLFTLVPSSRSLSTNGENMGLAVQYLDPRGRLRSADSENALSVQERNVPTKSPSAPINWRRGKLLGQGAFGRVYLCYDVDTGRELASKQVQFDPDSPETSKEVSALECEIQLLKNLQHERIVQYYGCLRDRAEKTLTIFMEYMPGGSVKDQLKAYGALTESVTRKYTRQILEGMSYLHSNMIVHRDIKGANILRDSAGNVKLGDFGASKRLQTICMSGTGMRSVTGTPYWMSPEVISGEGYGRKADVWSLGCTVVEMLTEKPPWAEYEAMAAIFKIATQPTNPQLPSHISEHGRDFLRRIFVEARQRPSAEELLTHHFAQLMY
MEKK2wt PB1 HTS: raises or lowers MEK5 binding to wildtype human MEKK2 PB1 domain. bead flow cytometry, Alexa488-MEK5 binding to MEKK2 WT; actives lie on both sides. Q9Y2U5. 1.1% of 290,000 active. binding response (% of control), % at 10 µM; in the data active means binding response below about 67% or above about 130%
MEKK2 mut-MEK5: signal of MEK5 binding to mutant human MEKK2 PB1 domain. bead flow cytometry, Alexa488-MEK5 binding to MEKK2 mutant. percent response, % at 10 µM. 0.35% of 290,000 active; in the data active means percent response above about 24%, passing the limit was not always enough
MEKK2wt confirm: raises or lowers MEK5 binding to wildtype human MEKK2, retest. bead flow cytometry, Alexa488-MEK5 binding to MEKK2 WT; actives lie on both sides. shares compounds with MEKK3 PB1 HTS. 2.4% of 5,900 active. binding response (% of control), % at 10 µM; in the data active means binding response below about 16% or above about 210%; inactive means in between
MEKK2mut-MEK5: signal of MEK5 binding to mutant human MEKK2, retest; shares compounds with MEKK3 PB1 HTS; bead flow cytometry, Alexa488-MEK5 binding to MEKK2 mutant; percent response, % at 10 µM; 2% of 5,900 active; in the data active means percent response mostly above about 71%, no sharp cut-off; inactive means mostly below about 38%;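 further: higher means compound restores mutant binding toward wildtype level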
MEKK3-MEK5 inh: MEKK3-MEK5 PB1 inhibition, single concentration confirmation. shares compounds with MEKK3 PB1 HTS. bead flow cytometry, Alexa488-MEK5 binding to MEKK3; stronger effect = lower value. binding response (% of control), % at 10 µM. 1.8% of 5,900 active;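 active means binding response below 72% of control, or above a set upper limit, though filed actives all read lower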;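 further: 100% = DMSO only wells and 0% = binding blocked by excess unlabeled MEK5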
Starred values were filed as active, the others as inactive; / = no result shown; [ ] = another dose, or the depositor's remark. Hits are enriched below; roughly 2.9% of the tested compounds scored in any of these assays.

SMILES	Beta2AR agonist	ATG4B inh	Dynein cargo inh	MEKK3 PB1 HTS	MEKK2wt PB1 HTS	MEKK2 mut-MEK5	MEKK2wt confirm	MEKK2mut-MEK5	MEKK3-MEK5 inh
NC(=O)COC(=O)c1cc(-c2cccs2)nn1-c1ccccc1	-9	-4	0.22	136*	115	0	101	4	100
COCCN1C(=S)N[C@@H](c2cccc(F)c2)C(C(=O)OC)=C1C	/	/	/	104	147*	37*	144	47	104
CCCCn1cc(SCC(=O)O)c2ccccc21	-3	-14	0.36	-1.0*[inhibitor]	-1.0*[inhibitor]	-21	101	0	102
CNC[C@H](CC1CCCCC1)NC[C@H](Cc1ccccc1)NCCC12CC3CC(CC(C3)C1)C2	52*	16	/	109	278*	70*	265*	126*	115
COc1cc(C(=O)Nc2ccc3c(c2)Cc2ccccc2-3)cc(OC)c1OC	4	-14	0.95	135*	105	-2	105	1	100
O=S(=O)(NCC(O)c1ccccc1)c1cc(Cl)sc1Cl (stereo not drawn)	-5	-11	/	101	100	0	/	/	/
CCOc1ccc2nc(SCC(=O)N3CCCc4ccccc43)sc2c1	11	-2	-0.87	105	102	2	/	/	/
CCC1(C)Cc2c(sc(NC(=S)NC(=O)c3ccccc3)c2C#N)CO1 (stereo not drawn)	6	-7	-1.4	87	98	-1	/	/	/
CCN(CC)c1ccc(C(=O)NNC(=O)CCNC(=O)c2ccccc2)cc1	1	-4	/	/	/	/	/	/	/
NS(=O)(=O)c1cccc(NC(=O)COC(=O)CN2C(=O)C3CC=CCC3C2=O)c1 (stereo not drawn)	5	2	0.37	103	95	-6	/	/	/
CCCC(C(=O)Nc1nccs1)c1ccccc1 (stereo not drawn)	-1	-3	-0.4	101	100	2	/	/	/
CC1=C(C(N)=O)C(c2ccc(Br)cc2)n2nc(CCCO)nc2N1 (stereo not drawn)	-10	3	/	72	44*[inhibitor]	-11	107	4	103
COc1ccc(OCC(=O)Nc2ccccc2OC(F)F)cc1	1	7	0.71	122*	123	19	99	-2	97
CCN(CC(=O)NCc1cccs1)C(=O)c1cccc(S(=O)(=O)Nc2ccccc2Cl)c1	-12	-4	/	/	/	/	/	/	/
Cc1ccc([N+](=O)[O-])c(OCCCN2CCCCCC2)c1	-14	-7	0.66	99	169*	66*	130	16	104
Cc1cc(NC(=O)C(C)SCC(=O)OCC(=O)Nc2c(C)cccc2C(C)C)no1 (stereo not drawn)	0	-5	/	/	/	/	/	/	/
COc1cc(Br)c(-c2sc(Nc3ccccc3)n[n+]2-c2ccc(F)cc2)cc1OC	3	-10	/	104	133	34*	149	32	103
COc1ccc(C2=NN(CC(=O)NCc3ccco3)C(=O)CC2)cc1	-3	-6	1.2	130*	108	0	105	3	102
COC(=O)c1cccc(NC(=O)c2cnn(C)c2)c1	-3	2	/	/	/	/	/	/	/
Cc1ccccc1COc1ccc(-c2nnn(CC(=O)O)n2)cc1	-6	3	/	104	107	4	/	/	/
Cc1ccnc(NS(=O)(=O)c2ccc(NC(=O)c3ccc(Br)o3)cc2)n1	8	9	-0.35	130*	118	1	97	-9	97
COc1ccc(-c2ccnc(SCC(=O)c3ccc(Cl)cc3)n2)cc1	-26	-12	0.15	102	100	8	/	/	/
CCN(CC)C(=S)SCc1csc(CC(=O)Nc2ccccc2C)n1	-8	-9	/	98	94	1	/	/	/
C=CCOc1ccc(/C=N/N2C(=O)C(CC(=O)Nc3ccc(F)cc3F)SC2=NC)cc1 (stereo not drawn)	-7	-9	0.86	128*	101	0	102	0	106
O=C(COC(=O)c1ccccc1C(=O)c1ccccc1)NCCc1ccc(Cl)cc1Cl	-10	12	0.58	130*	96	-2	102	-3	101
SMILES	Beta2AR agonist	ATG4B inh	Dynein cargo inh	MEKK3 PB1 HTS	MEKK2wt PB1 HTS	MEKK2 mut-MEK5	MEKK2wt confirm	MEKK2mut-MEK5	MEKK3-MEK5 inh
CC(C)(C)C(=O)Nc1nnc(SCc2ccc(F)cc2)s1	7	-6	-0.86	100	98	-1	/	/	/
O=S(=O)(NCCOc1ccc(F)cc1)c1ccc2c(c1)OCCO2	2	-9	-0.62	2.0*[inhibitor]	2.0*[inhibitor]	-18	107	1	107
COc1cccc(NC(=O)CN2CCN(C(=O)c3ccco3)CC2)c1	5	6	/	104	105	6	/	/	/
Cn1nc(-c2ccc(Cl)cc2)c2cc(C(=O)NCCCN3CCOCC3)sc21	19	-20	0.39	112	154*	13	140	19	104
FC(F)(F)c1cc(-c2ccccc2)nc(NCc2cccnc2)n1	-15	6	-0.14	1.0*[inhibitor]	-1.0*[inhibitor]	-10	97	-7	99
COc1ccc(CNCCS(=O)(=O)NN2CCOCC2)cc1	3	-2	/	/	/	/	/	/	/
Nc1ccc(C(=O)O)c(O)c1	2	-3	-0.24	95	81	-14	/	/	/
CCCOC(=O)CC1C(=O)NCCN1C(=O)OC(C)(C)C (stereo not drawn)	-1	-4	1.4	39*[inhibitor]	48	-18	103	-1	102
COC(=O)c1c(NC(=O)CSc2nc(-c3ccco3)cc(C(F)(F)F)n2)sc2c1CCCC2	5	7	0.26	0.0*[inhibitor]	-8.0*[inhibitor]	-22	108	12	109
Cc1ccnc(NC(=O)C2(c3cccs3)CCOCC2)c1	-1	-2	0.1	145*	107	0	1.0*[inhibitor]	-29	2.0*
Cc1ccc(C(=O)N/C(=C\c2ccc(Br)cc2)c2nc(=S)[nH][nH]2)cc1	1	-12	-0.068	97	65*[inhibitor]	-10	82	-15	96
CC(=O)Oc1ccc(C(=O)[C@H]2[C@H]3C(=O)N(c4cccc5ccccc45)C(=O)[C@H]3[C@@H]3C=CC=NN32)cc1	8	8	-0.3	179*	101	0	101	2	103

Screens deposited in PubChem by several laboratories.
